Screening results from PubChem.
OX1R antag-1 = blocks the human orexin 1 receptor | O43613 | CHO/OX1R cells, Fluo-8 calcium fluorescence, orexin A | inhibition, % at 5 µM | 0.43% of 330,000 active | AID 434989;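 active = inhibition above its plate's threshold, mean inhibition of all tested compounds on the plate plus 3 SD, cut at about 37% in these data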
Target sequence (O43613 whole entry, looked up): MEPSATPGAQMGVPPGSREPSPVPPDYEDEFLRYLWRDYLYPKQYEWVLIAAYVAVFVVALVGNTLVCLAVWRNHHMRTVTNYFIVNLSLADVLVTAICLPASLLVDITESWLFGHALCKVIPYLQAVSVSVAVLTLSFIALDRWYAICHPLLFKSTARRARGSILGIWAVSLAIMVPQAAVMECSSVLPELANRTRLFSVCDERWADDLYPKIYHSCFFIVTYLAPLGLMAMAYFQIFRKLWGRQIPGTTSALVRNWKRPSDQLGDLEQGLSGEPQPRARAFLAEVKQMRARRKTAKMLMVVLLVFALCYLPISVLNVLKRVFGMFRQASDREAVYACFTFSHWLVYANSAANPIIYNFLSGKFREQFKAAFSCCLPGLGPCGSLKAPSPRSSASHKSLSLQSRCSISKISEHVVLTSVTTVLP
GPR7 antagonist = human neuropeptides B/W receptor 1 antagonism. P48145. AID 1861. 1.1% of 290,000 active. GPR7-expressing cells, fluorescence antagonist assay. inhibition, % at 4.4 µM; in the data active = inhibition above about 16%, passing the limit was not always enough;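 note: cells stimulated with the agonist NPW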
OX1R antag-2 = antagonists of human orexin 1 receptor (OX1R); O43613; inhibition, % at 6.6 µM; 1.8% of 330,000 active; OX1R-expressing cells, FRET antagonist read-out; in the data active = inhibition mostly above about 38%, no sharp cut-off; inactive = mostly below about 40%
MPTP block = inhibitors of mitochondrial permeability transition pore | 1.4% of 360,000 active | AID 602449 | isolated mouse mitochondria, Ca2+ swelling absorbance, 30 min | inhibition, % at 10 µM;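 active = inhibition of 50% or more, scaled per plate between neutral and stimulator controls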
CHO parental Ca = counter-screen: ATP calcium response change in parental CHO cells; 0.63% of 330,000 active; inhibition, % at 5.6 µM; parental CHO-K1, ATP-induced calcium, Fluo-8 fluorescence;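 active = inhibition above that plate's mean sample inhibition plus 3 SD, cut at about 26% in these data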
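test system = CHO parental line | reagent = ATP stimulus | measured by = intracellular calcium via Fluo-8 no-wash fluorescent dye | control set = ATP and no-ATP DMSO wells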
Each line names hits and unclear results; the compound was inactive in the other large screens. Most compounds without a hit are left out; they make up all but 3.8% or so of the library.

O=S(=O)(NCc1csc(-c2cccnc2)n1)c1ccc2c(c1)OCCO2	OX1R antag-2 72
Cc1ccc2nc3c(cc(C(=O)NC4CCCC4)c(=N)n3C3CCCCC3)c(=O)n2c1	none
O=C(CN1C(=O)c2ccc([N+](=O)[O-])cc2C1=O)NC1CCCCCC1	OX1R antag-2 65 (no result: GPR7 antagonist)
O=C(O)c1cccc(Nc2cc(Cl)c3nonc3c2[N+](=O)[O-])c1	OX1R antag-2 57.8
CC(=O)c1ccc(-c2nnc(CCC(=O)N(C)Cc3cccc4cnccc34)o2)s1	OX1R antag-2 35
CC1(C)CC(=O)C(N=Nc2ccc(OC(F)F)cc2)=C(O)C1	OX1R antag-2 56
CCc1nnc(NC(=O)Nc2ccc(Cl)cc2)s1	none
COC(=O)[C@]12CCCCC=C1N(Cc1ccccc1)C(=O)[C@H](CC(=O)NCCCN1CCCC1=O)C2	none (no result: OX1R antag-1, GPR7 antagonist, OX1R antag-2, CHO parental Ca)
CC(C)=CCC/C(C)=C/CCC(C)NCCN1CCNCC1 (stereo not given)	GPR7 antagonist 24 (no result: MPTP block)
O=C(CC(c1ccccc1)(c1ccccc1)c1ccccc1)N[C@@H](Cc1ccc(O)cc1)C(=O)O	OX1R antag-2 50
O=C(c1ccc(Cl)c(S(=O)(=O)N2CCCCCC2)c1)N1CCN(c2ccccn2)CC1	GPR7 antagonist 21
CCN1CCN(C(=S)NC(=O)c2cccc(Br)c2)CC1	none (no result: GPR7 antagonist)
O=S(=O)(NCc1ccccc1)c1ccc2c(c1)OCCO2	none
COc1ccc2oc(C(=O)c3ccccc3)c(N)c2c1	OX1R antag-2 64 (no result: MPTP block)
N/C(=N\O)c1ccc([N+](=O)[O-])s1	OX1R antag-2 47
CC(CCC(C)C(C)(C)C)[C@@H]1CC[C@H]2C3C[C@H](OS(O)(=S)=S)[C@H]4C[C@H](OS(O)(=S)=S)[C@@H](OS(O)(=S)=S)C[C@]4(C)[C@H]3CC[C@]12C (stereo not given in full) (tested in a mixture with another compound)	OX1R antag-1 101, OX1R antag-2 66, CHO parental Ca 84 (no result: GPR7 antagonist)
O=C(COc1ccc2ccccc2c1Br)N1CCCCC1	none
COc1ccc(NC(=O)CN(C)S(=O)(=O)c2ccc(Cl)cc2)cn1	none (no result: GPR7 antagonist)
CCOC(=O)c1cccc(N2C(N)=NC(N)=NC2(C)C)c1	GPR7 antagonist 16
NS(=O)(=O)c1ccc(O)c(N2C(=O)c3cccc4c(C(=O)c5ccccc5)ccc(c34)C2=O)c1	none (no result: OX1R antag-1, OX1R antag-2, MPTP block, CHO parental Ca)
COc1ccc(C(N)c2nccc3cc(OC)c(OC)cc23)cc1OC (stereo not given)	OX1R antag-2 73
Cc1ccc(S(=O)(=O)Nc2ccccc2C(C(=O)OC(C)(C)C)C(=O)OC(C)(C)C)cc1	none (no result: OX1R antag-1, GPR7 antagonist, OX1R antag-2, CHO parental Ca)
CN(C)S(=O)(=O)c1ccc(Cl)c(C(=O)NNC(=O)Cn2ccc(C(F)(F)F)n2)c1	none (no result: OX1R antag-1, GPR7 antagonist, OX1R antag-2, CHO parental Ca)
C#CCOCCOCCOCCNc1nc(N2CCOCC2)nc(N2CCN(C(=O)[C@H](CCC(=O)O)n3cc(C(N)Cc4ccc(O)cc4)nn3)CC2)n1 (stereo not given in full)	none
CC(C)c1cc(Cn2c3ccccc3c(=O)n2C(C)Cn2cc(-c3ccc(C(C)(C)C)cc3)nn2)on1 (stereo not given)	none (no result: OX1R antag-1, GPR7 antagonist, OX1R antag-2, CHO parental Ca)
CCc1cccc(CC)c1NC(=O)NC1CCCCC1	none
O=c1c2ccccc2sn1-c1ccccc1	CHO parental Ca 48
CCC1(CC)NC(=O)N(CC(=O)OC(C)C(=O)Nc2ccc(NC(C)=O)cc2)C1=O (stereo not given)	none (no result: GPR7 antagonist)
Cc1cccn2c(CNC3CCCc4ccccc43)c(C(=O)N3CCOCC3)nc12 (stereo not given)	none
NC(=O)c1ccc(S(=O)(=O)N2CCSCC2)cc1	none
CC(C)(C)OC(=O)N1CCC(c2c(C(=O)O)cnn2-c2ccccc2Cl)CC1	none
COc1ccc(Cc2c(C3CCCCC3)nc3c(C)cc(Br)cn23)c(C)c1	none (no result: OX1R antag-1, GPR7 antagonist, OX1R antag-2, CHO parental Ca)
COc1ccc2oc(C(=O)OCC(=O)NCc3ccccc3OC)c(C)c2c1	CHO parental Ca 56 (no result: GPR7 antagonist)
C=CCn1c(=N)c(C(=O)OCC)cc2c(=O)n3cccc(C)c3nc21	OX1R antag-2 110 (no result: MPTP block)
CCc1c(C)nc(SCC(=O)c2cccs2)c(C#N)c1C	OX1R antag-2 64
COc1ccc(-c2ccc(C(=O)NCc3ccc(N4CCN(C)CC4)cc3)c3occc23)c(C)c1	none (no result: OX1R antag-1, GPR7 antagonist, OX1R antag-2, CHO parental Ca)
O=C(NN1C(=O)/C(=C/c2ccc(O)c(O)c2)SC1=S)c1ccccc1	none
CCOC(=O)c1ccc(NS(=O)(=O)c2cc(C)ccc2OC)cc1	CHO parental Ca 24
C=CCn1c(=N)c(C(=O)NCCCOC)cc2c(=O)n3cc(C)ccc3nc21	OX1R antag-2 58
CC(=O)Nc1ccc(S(=O)(=O)N(Cc2ccccc2)c2ccccc2)cc1	OX1R antag-2 66
CSc1ccc(S(=O)(=O)NCC(=O)OC2CCOC2=O)cc1[N+](=O)[O-] (stereo not given)	OX1R antag-2 66 (no result: GPR7 antagonist)
CN(CC(=O)Nc1cccc(F)c1)C(=O)c1ccncc1	none
Nc1c(N2CCCC2)cc(Cl)c2nonc12	OX1R antag-2 40
Cc1cccc(NC(=O)Nc2ccc(Cl)cc2)n1	none
CCOC(=O)c1cc2c(=O)n3cccc(C)c3nc2n(CC(C)C)c1=NC(=O)c1ccco1	OX1R antag-2 54
O=C(COc1ncnc2cc([N+](=O)[O-])ccc12)NC1CCCCC1	OX1R antag-2 56
O=C(O)c1ccc(N=NNc2cccc([N+](=O)[O-])c2)cc1	none
COc1ccc(S(=O)(=O)c2nnn(-c3cccc(Cl)c3)c2N)cc1	GPR7 antagonist 20
Cc1ccccc1OCC(=O)Nc1cc(S(=O)(=O)N2CCCCC2)ccc1N1CCN(C)CC1	none
NC(=O)c1cnn(C2CCS(=O)(=O)C2)c1 (stereo not given)	none
O=c1oc(-c2ccc([N+](=O)[O-])cc2)nc2ccccc12	none
O=[N+]([O-])c1ccc2nonc2c1Nc1ccccc1	OX1R antag-2 27.5
Cc1ccc(S(=O)(=O)N(C)c2ccc(OCC(=O)Nc3nc4ccccc4s3)cc2)cc1	OX1R antag-2 57
Cc1cc(N)n2nc(C)c(-c3ccc(Cl)cc3)c2n1	none
O=C(CSc1nccc(=O)[nH]1)NC1CCCCCC1	none (no result: GPR7 antagonist)
Cc1cc(C)c2c(=O)n(CC(=O)Nc3ccc(Cl)cc3)sc2n1	OX1R antag-1 45, CHO parental Ca 56
O=C(NN=Cc1cc(Cl)ccc1[N+](=O)[O-])c1cccc2ccccc12	none (no result: OX1R antag-1, GPR7 antagonist, OX1R antag-2, CHO parental Ca)
CC(C)c1ccc(N2C(=O)[C@@H]3Cc4ccccc4CN3C2=O)cc1	CHO parental Ca 45
O=C(Nc1cccc2ncccc12)c1ccc([N+](=O)[O-])o1	OX1R antag-2 70
Cc1cc2ccccc2n2c(SCC(=O)N3CCc4ccccc4C3)nnc12	OX1R antag-2 73
Cc1cc(C(=O)COC(=O)c2ccc(N)c([N+](=O)[O-])c2)c(C)n1-c1ccc2c(c1)OCO2	OX1R antag-2 47
Cc1ccc(/C=N/Nc2cc(C)nc(NCc3ccccc3)n2)cc1	none
S=C(Nc1ccc2c(c1)OCO2)N1CCN(Cc2ccco2)CC1	none
Cc1cccnc1NC(=O)Nc1cccc(F)c1	none (no result: OX1R antag-1, GPR7 antagonist, OX1R antag-2, CHO parental Ca)
CON(c1nc(N(C)C)nc(N(C)C)n1)S(=O)(=O)c1ccccc1Cl	OX1R antag-2 31
Cc1cccc(CN2CCN(C3CN(Cc4cn(Cc5ccc(Cl)cc5)nn4)S(=O)(=O)C3)CC2)c1 (stereo not given)	none (no result: OX1R antag-1, GPR7 antagonist, OX1R antag-2, CHO parental Ca)
CSc1ccc(C(=O)NCC(=O)O)cc1[N+](=O)[O-]	OX1R antag-2 53
Cc1ccc(O)c(/C=N/NC(=O)c2[nH]ncc2Br)c1	none
